Blank lines part the entries; values can stand above or below the compound they belong to.
Assays:
[1] = Ex vivo biodistribution, MDAMB231 xenografts; assay type: in vivo, NSG mice; conditions: female, NSG, mouse, MDAMB231 tumor (xenograft), iv, 740 kBq, total radioactivity
How it was run: (§1)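 Female NSG mice (6–8 weeks) with subcutaneous xenografts got 740 kBq radiotracer in 200 µL iv. The radiotracer was reconstituted in saline with 5% DMSO and Tween 20, then diluted in saline. Mice were killed at 120 min (MDAMB231 also 60 min, plus a group coinjected with 50 µg unmodified peptide). Blood, tumour and tissues were weighed and gamma-counted with triplicate standards. %ID/g reported as mean ± SEM.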

[2] = Ex vivo biodistribution, H226 xenografts; assay type: in vivo, NSG mice; conditions: female, NSG, mouse, H226 tumor (xenograft), iv, 740 kBq, total radioactivity
How it was run: as §1

[3] = Ex vivo biodistribution, hPD-L1 xenografts; assay type: in vivo, NSG mice; conditions: female, NSG, mouse, hPD-L1 tumor (xenograft), iv, 740 kBq, total radioactivity
How it was run: (§2)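 Female NSG mice (6–8 weeks) bearing subcutaneous CHO/hPD-L1 and parental CHO tumours received radiotracer iv in saline (from 5% DMSO/Tween 20 stock). For blocking, it was coinjected with 50 µg unmodified peptide. Mice were dissected at 10, 60 and 120 min (n = 4 per time point). Blood, tumours and tissues were weighed and gamma-counted with triplicate radioactive standards. Values are %ID/g, mean ± SEM, compared by unpaired two-tailed t test.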

hPD-L1 tumors = assay: Ex vivo biodistribution, hPD-L1 xenografts; assay type: in vivo, NSG mice; conditions: co-injected with 50 µg blocking dose of WL12
How it was run: as §2

[4] = tested on: hPD-L1, CHO, MDAMB231, SUM149, H226, and H1155 cells; assay: [^18F]FPy-WL12 in vitro uptake assay; assay type: cell-based; conditions: blocking with 1 µM unmodified WL12; 1 hour at 37°C
How it was run: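 Cells were lifted with non-enzymatic dissociation buffer. 1 × 10⁶ cells in PBS with 2 mM EDTA and 1% FBS were incubated with 1 µCi radiotracer for 1 h at 37°C, washed three times with cold PBS, and bound activity was gamma-counted. CHO-hPD-L1 cells were kept in F-12K/10% FBS with 2 mg/mL G418. SUM149 cells were grown in Ham's F-12/5% FBS with insulin and hydrocortisone. Runs were in triplicate, repeated three times.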

[5] = Ex vivo biodistribution, normal tissues; assay type: in vivo, NSG mice; conditions: at all the time points (10, 60, 120 minutes); blocking dose had minimal effect
How it was run: as §2

[6] = Ex vivo biodistribution, SUM149 xenografts; assay type: in vivo, NSG mice; conditions: female, NSG, mouse, SUM149 tumor (xenograft), iv, 740 kBq, total radioactivity
How it was run: as §1

[7] = target: recombinant human PD-L1(B7-H1)-His-tag protein (human) (UniProt Q9NZQ7); assay: AlphaScreen or HTRF
[8] = target: endogenous PD-L1 on MDAMB231 and H226 cells (human (endogenous in MDAMB231 and H226)) (UniProt Q9NZQ7)

Compound: CCCC[C@H]1C(=O)N(C)[C@@H](CCCC)C(=O)N[C@@H](CCCNC(=O)c2ccc(F)nc2)C(=O)N[C@H](C(=O)NCC(N)=O)CSCC(=O)N[C@@H](Cc2ccc(O)cc2)C(=O)N(C)[C@@H](C)C(=O)N[C@@H](CC(N)=O)C(=O)N2CCC[C@H]2C(=O)N[C@@H](Cc2c[nH]cn2)C(=O)N[C@@H](CC(C)C)C(=O)N2C[C@H](O)C[C@H]2C(=O)N[C@@H](Cc2c[nH]c3ccccc23)C(=O)N[C@@H](CO)C(=O)N[C@@H](Cc2cn(C)c3ccccc23)C(=O)N1C [[^18F]FPy-WL12]
tissue uptake at 2 h [1]: 2.15 ± 0.1 %ID/g
tissue uptake at 2 h [2]: 2.77 ± 0.31 %ID/g
tissue uptake at 1 h [3]: 7.16 ± 1.67 %ID/g
reduction in the uptake in hPD-L1 tumors by blocking dose (hPD-L1 tumors): 85%
[^18F]FPy-WL12 uptake in cells coincubated with unmodified WL12 [4]: significantly reduced
accumulation in liver and kidneys [5]: high
tissue uptake at 2 h [6]: 1.43 ± 0.11 %ID/g

IC50 [7]: 26.4 nM
Ki [7]: 12.3 nM
Compound: WL12, PD-L1-binding peptide (14-amino acid cyclic peptide)

tumor uptake in MDAMB231 xenografts at 120 minutes, ex vivo biodistribution [8]: 2.15 %ID/g
Compound: [^18F]FPy-WL12, radiotracer (WL12 acylated with 6-[^18F]fluoronicotinate) (peptide)

IC50 [7]: 31.7 nM
Ki [7]: 14.8 nM
Compound: ^19FPy-WL12, nonradioactive analog of the radiotracer (WL12 acylated with 6-fluoronicotinate) (peptide)

Source: paper PMC6563393 (Molecular Imaging, 2019)
